# Bioassay records (PubChem)
# This is a sample that favours compounds with a hit; in the whole collection about 0.92% have one here.
# Glyco luc inh: blocks N-linked glycosylation in D54 reporter cells; D54 ERlucT glycosylation luciferase reporter, 24 h; percent of 100 nM tunicamycin response; reporter increase, % at 12.5 µM; 360,000 compounds, 0.23% hits;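 active means mean luciferase reporter signal, scaled so untreated is 0 and the glycosylation-blocking control 100, at or above a set limit in every replicate; inconclusive means mean reaches the limit but not every replicate does; inactive means mean below the limit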;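 further: luciferase carries N-glycosylation sites so blocking glycosylation raises the light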
# AF4-AF9 inh: blocks AF4 peptide binding to human AF9 | inhibition, % at 10 µM | AID 651704 | AlphaScreen, biotin-AF4 peptide binding to FLAG-AF9 | 350,000 compounds, 0.47% hits | P42568;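 active means every replicate reaching a set inhibition limit, whatever the replicate mean, cut at about 25% in these data; inconclusive means mean inhibition reaches that limit but some replicates miss it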
# Target sequence (P42568 whole entry, looked up): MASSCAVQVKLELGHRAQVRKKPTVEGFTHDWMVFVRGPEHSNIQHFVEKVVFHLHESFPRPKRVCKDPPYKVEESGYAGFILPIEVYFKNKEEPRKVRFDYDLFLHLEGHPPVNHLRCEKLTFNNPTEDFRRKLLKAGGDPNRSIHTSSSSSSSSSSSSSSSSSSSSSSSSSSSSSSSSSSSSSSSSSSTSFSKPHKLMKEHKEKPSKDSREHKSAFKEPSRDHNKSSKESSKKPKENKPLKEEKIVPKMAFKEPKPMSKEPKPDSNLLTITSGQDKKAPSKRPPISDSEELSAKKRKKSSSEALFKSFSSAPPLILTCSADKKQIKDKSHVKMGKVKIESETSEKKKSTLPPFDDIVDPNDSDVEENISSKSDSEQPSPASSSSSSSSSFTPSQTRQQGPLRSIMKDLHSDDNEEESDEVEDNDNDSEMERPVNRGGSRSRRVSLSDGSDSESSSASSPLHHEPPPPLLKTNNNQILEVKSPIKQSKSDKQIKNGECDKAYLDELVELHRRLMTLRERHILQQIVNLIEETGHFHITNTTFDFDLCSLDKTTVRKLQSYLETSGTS
# RAD54 inh: blocks human RAD54 Holliday junction branch migration | Q92698 | FAM/BHQ fluorescence | inhibition, % at 10.4 µM | 360,000 compounds, 0.14% hits | AID 602329;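 active means mean normalized replicate activity at least 40 and at least half of replicates scoring 40 or more; inconclusive means only one of the two criteria met; inactive means mean below 40 and under half of replicates reaching 40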;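 further: inhibitors cause a drop in the FAM fluorescence signal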
# FN deposition inh: fibronectin deposition inhibition | inhibition, % at 12.6 µM | AID 743247 | 350,000 compounds, 0.086% hits | AH1F fibroblasts, Alexa488-fibronectin deposition fluorescence, overnight;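 active means mean inhibition across replicates of 30% or more, regardless of how many single replicates reach that level; inconclusive means mean under 30% yet at least half of replicates reach 30%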
#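 Assay system: AH1F fibroblast monolayer, labelled fibronectin deposition. Amount: 10000 cells per well. Also added: labelled fibronectin 24 nM. Compound: single-point pinned compound. Incubation: cell attachment 1 h, compound and FN exposure overnight. Detection: fluorescence after three HBSS washes, excitation 485 nm, emission 525 nm. Read-out: inhibition of fibronectin deposition signal.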
# RAD52 anneal inh: blocks human RAD52 DNA annealing; recombinant RAD52 DNA annealing, FRET fluorescence; 360,000 compounds, 0.46% hits; P43351; AID 651710; inhibition, % at 18.7 µM;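 active means every replicate showing at least 50% inhibition; inconclusive means mean inhibition at least 50% but not in every replicate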
# DNA binder FP: binds DNA, flagging false RAD52 inhibitor hits; AID 652128; Salmon sperm DNA/acridine orange FP displacement, DNA binding; AC50, µM; 1,000 compounds, 8% hits; shares compounds with RAD52 anneal inh;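 active means fitted half-maximal concentration for signal loss at or below twice the highest dose tested, in every separate run, actives reach about 64 µM in these data; inconclusive means runs disagree, or flat partial signal loss, or poor fit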
# A number is an active result; – = inactive; ? = inconclusive; · = no result given; ! = a repeat was not active.
SMILES,Glyco luc inh,AF4-AF9 inh,RAD54 inh,FN deposition inh,RAD52 anneal inh,DNA binder FP
C[C@@H]1CN([C@@H](C)CO)S(=O)(=O)c2ccc(C#CC3CC3)cc2O[C@H]1CN(C)CC1CCOCC1,·,–,–,–,–,·
CCOC(=O)c1c(C)n(-c2ccc(C)cc2)c2ccc(OCC(O)CN3CCN(C)CC3)cc12 (centres undefined),–,41,·,–,97,–
c1ccc2c(c1)c1c(c3ccccc32)CN2CCCC2C1 (centres undefined),–,–,·,–,103,25µM
O=C(C[C@@H]1CC[C@H](NC(=O)CC2CC2)[C@@H](CO)O1)NCc1ccccc1,·,–,·,·,–,·
CCN1CCN(C(=O)C2CCN(c3nnc(-n4c(C)ccc4C)s3)CC2)CC1,–,–,–,–,58,–
COc1cc2[nH]c(=O)c(C(=O)NCCCN3CCOCC3)c(O)c2cc1OC,–,–,·,·,67,–
OCCN1CCN(CC(O)COc2ccc(C34CC5CC(CC(C5)C3)C4)cc2)CC1 (centres undefined),–,–,·,–,57,–
CCCN1CCN(CCCNC(=O)C2CCN(c3nnc(-n4c(C)ccc4C)s3)CC2)CC1,–,–,–,–,58,–
O=C(C[C@@H]1CC[C@H]2[C@@H](COC[C@@H](O)CN2S(=O)(=O)c2ccccc2F)O1)NCc1ccccc1F,·,–,–,–,–,·
CN1CCC(N(C)C(=O)/C=C/c2cn(-c3ccccc3)nc2-c2cccs2)CC1,–,–,·,·,71,–
NCCCC[C@H]1CNC(=S)N1CC1CCCCC1,–,–,–,–,85,–
O=C(Cc1ccccc1)N[C@@H]1C=C[C@H](CC(=O)N2CCOCC2)O[C@@H]1CO,·,–,–,–,–,·
CC(=O)Nc1cccc2c1O[C@@H](CN(C)C(=O)OC(C)(C)C)[C@H](C)CN(C)C2=O,·,·,·,–,·,·
CC(=O)Nc1ccc2c(c1)n(C)c(=O)n2C,–,·,–,–,·,·
CN1CCN(c2nc(-c3ccc(Cl)s3)cs2)CC1,–,–,·,–,51,–
CO[C@@H]1CN(C)C(=O)c2ccc(NC(=O)c3cnccn3)cc2OC[C@H](C)N(CCc2ccccc2)C[C@H]1C,·,–,–,–,–,·
COc1ccc(C)cc1Nc1n[n+](-c2ccccc2)c(-c2c(OC)ccc3ccccc23)s1,–,40,–,–,102,–
CCc1cccc(NC(=O)c2cc(S(=O)(=O)N3CCCCC3)ccc2N2CCOCC2)c1,–,–,–,–,–,·
NCCCCCc1cn(CC(=O)NCCCCCCCCCCC(=O)N2CCNCC2)nn1,–,–,–,–,55,–
CCCC(=O)Nc1ccc2c(c1)C(=O)N(C)[C@H]1CC[C@H](CC(=O)Nc3ccc(C)cc3)O[C@@H]1CO2,·,–,–,–,–,·
O=C(c1cccc(-c2cncc3nccn23)c1)N1CCOCC1,–,–,–,–,–,·
COc1ccc(C(CCN2CCCC2)c2c(OC)cc(OC)c3c(-c4ccccc4)cc(=O)oc23)cc1 (centres undefined),–,–,–,–,–,·
CN(C)CCCNC(=S)NCC(c1ccc(Cl)cc1Cl)c1c[nH]c2ccccc12 (centres undefined),–,35,–,–,56,–
NC(=NCc1ccc2c(c1)OCO2)NC(=O)c1ccccc1,–,–,·,–,51,–
Cc1noc(C)c1NC(=O)N(C)C[C@@H]1Oc2ccc(NC(=O)CCN3CCOCC3)cc2C(=O)N([C@@H](C)CO)C[C@H]1C,·,–,–,·,–,·
SMILES,Glyco luc inh,AF4-AF9 inh,RAD54 inh,FN deposition inh,RAD52 anneal inh,DNA binder FP
CN(C)CCCOc1ccc(-c2cc3nc(NCc4cccnc4)n(C)c(=O)c3s2)cn1,–,–,–,–,60,–
CCN1CCN(Cc2ccc(NC(=O)c3cc(NC(=O)c4cncc(-c5cccs5)c4)cc(OC)c3)cc2C(F)(F)F)CC1,–,–,–,–,76,–
C[C@@H]1CN([C@H](C)CO)C(=O)c2cc(NC(=O)Nc3ccc(C(F)(F)F)cc3)ccc2O[C@@H](C)CCCCO[C@H]1CN(C)Cc1ccc2c(c1)OCO2,·,–,–,–,–,·
Cn1c(C(=O)N2CCOCC2)cc2c(=O)n3ccccc3nc21,–,–,–,–,–,·
CN1c2ccc(C#Cc3ccccc3)cc2[C@H]2[C@H](CCN2S(=O)(=O)c2ccccc2F)[C@H]1CO,·,·,·,–,·,·
Oc1ccccc1/C=N/[n+]1ccccc1,–,–,–,–,58,–
CN(C)CCCNc1nc2cc(-c3cccc(C(F)(F)F)c3)sc2c(=O)n1C,–,–,–,–,66,?
c1ccc(CN2CCC(N3CCC(N4CCCCCC4)CC3)CC2)cc1,–,·,–,·,–,·
COc1ccc(-c2oc3ncnc(NCCN4CCOCC4)c3c2-c2ccc(OC)cc2)cc1,–,·,–,·,·,·
Cc1ccc(Nc2nc(N)c3ccccc3n2)cc1Cl,–,–,–,–,–,·
COc1cc2nc(Nc3ccc(C)c(Cl)c3)nc(N)c2cc1OC,–,33,–,–,73,–
CC[C@H](C)Cc1cn([C@@H](CCCN=C(N)N)C(=O)NCCCCCCCCCCC(=O)N2CCNCC2)nn1,–,–,–,–,52,–
CN(C)CC(=O)Nc1ccc2c(c1)[C@@H]1C[C@H](CC(=O)NCc3cccnc3)O[C@H](CO)[C@@H]1O2,·,–,–,–,–,·
Oc1[nH]c2ccccc2c1N=NC(=S)N1CCOCC1,–,·,–,·,·,·
COc1cc2ccccc2cc1C(=O)N(CCN(C)C)c1nc2c(C)cccc2s1,–,–,–,–,55,–
C[C@@H]1CN([C@H](C)CO)C(=O)c2cc(NC(=O)CCCCCC(=O)Nc3ccccc3N)ccc2O[C@@H]1CN(C)Cc1ccccc1,·,–,·,·,–,·
Cc1ccc2sc(N(CCCN(C)C)C(=O)CN3C(=O)c4ccccc4C3=O)nc2c1C,–,–,–,–,69,–
CCN1CCN(Cc2ccc(NC(=O)c3cc(NC(=O)c4cc5cccc(OC)c5o4)cc(OC)c3)cc2C(F)(F)F)CC1,–,–,–,–,94!,–
COc1ccc2c3c([nH]c2c1)[C@H](CO)N(C(=O)CN(C)C)CC31CCN(Cc2ccncc2)CC1,·,–,·,·,–,·
COc1ccc(C(=O)NC2CC(C)(C)NC(C)(C)C2)cc1S(=O)(=O)N1CCOCC1,–,–,–,–,98,–
CCS(=O)(=O)N(C)C[C@@H]1N[C@H](CO)[C@@H]1c1ccc(C#CC2CCCC2)cc1,·,–,·,–,–,·
Cc1ccc(-c2nn(-c3ccccc3)cc2CO)cc1,–,–,–,–,–,·
Cc1ccc(-c2ccc([C@H]3[C@@H](CO)N4C(=O)CN(C(=O)c5cccnc5)C[C@H]34)cc2)cc1,·,–,·,·,–,·
C=CCNc1nc(NCc2cccc(OC)c2)c2sc(-c3ccccc3)cc2n1,–,–,–,–,83,–
